Laboratory results as given in ChEMBL document CHEMBL4715736, “Identification of anticancer agents based on the thieno[2,3-b]pyridine and 1H-pyrazole molecular scaffolds” (2016).

Columns and labels:
Format in all cases: functional
BT-549 = assay: Growth inhibition of human BT-549 cells assessed as cell growth at 0.1 uM incubated for 48 hrs by sulforhodamine B assay relative to control; conditions: read-out: Activity
NCI-H460 = assay: Growth inhibition of human NCI-H460 cells assessed as cell growth at 100 uM incubated for 48 hrs by sulforhodamine B assay relative to control; conditions: read-out: Activity
RPMI-8226 [1] = assay: Growth inhibition of human RPMI-8226 cells incubated for 48 hrs by sulforhodamine B assay
Outline: (§1)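 NCI DTP 60-line human tumour panel. Dose-response curves were run only for ligands active in the initial 10 µM screen. GI50 (concentration giving 50% of maximal inhibition of proliferation) and TGI (concentration giving total growth inhibition) were derived from these curves.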

OVCAR-8 [2] = assay: Growth inhibition of human OVCAR-8 cells assessed as cell growth at 0.01 uM incubated for 48 hrs by sulforhodamine B assay relative to control; conditions: read-out: Activity
SW-620 = assay: Growth inhibition of human SW-620 cells assessed as cell growth at 0.1 uM incubated for 48 hrs by sulforhodamine B assay relative to control; conditions: read-out: Activity
SF-268 = assay: Growth inhibition of human SF-268 cells assessed as cell growth at 100 uM incubated for 48 hrs by sulforhodamine B assay relative to control; conditions: read-out: Activity
UACC-257 = assay: Growth inhibition of human UACC-257 cells incubated for 48 hrs by sulforhodamine B assay; outline: as §1
COLO 205 = assay: Growth inhibition of human COLO 205 cells assessed as cell growth at 0.01 uM incubated for 48 hrs by sulforhodamine B assay relative to control; conditions: read-out: Activity
Outline: (§2)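 NCI Developmental Therapeutics Program NCI60 panel. Compounds that were active in the 10 µM one-dose screen went on to dose–response testing. Growth at each concentration is expressed relative to untreated control (100%). GI50 (concentration giving 50% of maximal inhibition of proliferation) and TGI (concentration giving total growth inhibition) were derived from the curves.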

RXF 393 = assay: Growth inhibition of human RXF 393 cells assessed as cell growth at 0.1 uM incubated for 48 hrs by sulforhodamine B assay relative to control; conditions: read-out: Activity
OVCAR-4 = assay: Growth inhibition of human OVCAR-4 cells assessed as cell growth at 0.01 uM incubated for 48 hrs by sulforhodamine B assay relative to control; conditions: read-out: Activity
A498 [3] = assay: Growth inhibition of human A498 cells assessed as cell growth at 0.1 uM incubated for 48 hrs by sulforhodamine B assay relative to control; conditions: read-out: Activity; outline: as §2
NCI/ADR-RES = assay: Growth inhibition of human NCI/ADR-RES cells assessed as cell growth at 0.01 uM incubated for 48 hrs by sulforhodamine B assay relative to control; conditions: read-out: Activity
MOLT-4 [4] = assay: Growth inhibition of human MOLT-4 cells assessed as cell growth at 100 uM incubated for 48 hrs by sulforhodamine B assay relative to control; conditions: read-out: Activity
A498 [5] = assay: Growth inhibition of human A498 cells assessed as cell growth at 100 uM incubated for 48 hrs by sulforhodamine B assay relative to control; conditions: read-out: Activity; outline: as §2
SR = assay: Growth inhibition of human SR cells assessed as cell growth at 0.01 uM incubated for 48 hrs by sulforhodamine B assay relative to control; conditions: read-out: Activity
SNB-19 = assay: Growth inhibition of human SNB-19 cells incubated for 48 hrs by sulforhodamine B assay; outline: as §1
HOP-62 = assay: Growth inhibition of human HOP-62 cells assessed as cell growth at 100 uM incubated for 48 hrs by sulforhodamine B assay relative to control; conditions: read-out: Activity
PC-3 = assay: Growth inhibition of human PC-3 cells assessed as cell growth at 0.01 uM incubated for 48 hrs by sulforhodamine B assay relative to control; conditions: read-out: Activity
OVCAR-8 [6] = assay: Growth inhibition of human OVCAR-8 cells assessed as cell growth at 1 uM incubated for 48 hrs by sulforhodamine B assay relative to control; conditions: read-out: Activity
K562 = assay: Growth inhibition of human K562 cells assessed as cell growth at 100 uM incubated for 48 hrs by sulforhodamine B assay relative to control; conditions: read-out: Activity
LOX IMVI = assay: Growth inhibition of human LOX IMVI cells assessed as cell growth at 1 uM incubated for 48 hrs by sulforhodamine B assay relative to control; conditions: read-out: Activity
786-0 [7] = assay: Growth inhibition of human 786-0 cells assessed as cell growth at 0.01 uM incubated for 48 hrs by sulforhodamine B assay relative to control; conditions: read-out: Activity; outline: as §2
NCI-H226 [8] = assay: Growth inhibition of human NCI-H226 cells assessed as cell growth at 0.1 uM incubated for 48 hrs by sulforhodamine B assay relative to control; conditions: read-out: Activity
786-0 [9] = assay: Growth inhibition of human 786-0 cells incubated for 48 hrs by sulforhodamine B assay; conditions: for CC50: read-out: LC50 (the source's name); outline: as §2
MOLT-4 [10] = assay: Growth inhibition of human MOLT-4 cells incubated for 48 hrs by sulforhodamine B assay; conditions: for CC50: read-out: LC50 (the source's name)
Outline: (§3)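 NCI60 panel at the NCI Developmental Therapeutics Program. Only compounds active in the 10 µM screen went to dose-response testing. GI50, the concentration giving 50% of maximal inhibition of proliferation, and TGI, the concentration giving total growth inhibition, were derived from the dose-response curves.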

MDA-MB-468 = assay: Growth inhibition of human MDA-MB-468 cells assessed as cell growth at 0.1 uM incubated for 48 hrs by sulforhodamine B assay relative to control; conditions: read-out: Activity
NCI-H226 [11] = assay: Growth inhibition of human NCI-H226 cells assessed as cell growth at 0.01 uM incubated for 48 hrs by sulforhodamine B assay relative to control; conditions: read-out: Activity
MCF7 = assay: Growth inhibition of human MCF7 cells assessed as cell growth at 0.1 uM incubated for 48 hrs by sulforhodamine B assay relative to control; conditions: read-out: Activity
786-0 [12] = assay: Growth inhibition of human 786-0 cells assessed as cell growth at 100 uM incubated for 48 hrs by sulforhodamine B assay relative to control; conditions: read-out: Activity
NCI-H322M = assay: Growth inhibition of human NCI-H322M cells assessed as cell growth at 0.01 uM incubated for 48 hrs by sulforhodamine B assay relative to control; conditions: read-out: Activity
HT-29 = assay: Growth inhibition of human HT-29 cells incubated for 48 hrs by sulforhodamine B assay; outline: as §3
IGROV-1 = assay: Growth inhibition of human IGROV-1 cells assessed as cell growth at 0.1 uM incubated for 48 hrs by sulforhodamine B assay relative to control; conditions: read-out: Activity
CAKI-1 = assay: Growth inhibition of human CAKI-1 cells assessed as cell growth at 100 uM incubated for 48 hrs by sulforhodamine B assay relative to control; conditions: read-out: Activity; outline: as §2
RPMI-8226 [13] = assay: Growth inhibition of human RPMI-8226 cells assessed as cell growth at 1 uM incubated for 48 hrs by sulforhodamine B assay relative to control; conditions: read-out: Activity
RPMI-8226 [14] = assay: Growth inhibition of human RPMI-8226 cells assessed as cell growth at 0.1 uM incubated for 48 hrs by sulforhodamine B assay relative to control; conditions: read-out: Activity

## Nc1c(C(=O)Nc2ccccc2)sc2nc3c(cc12)CN(Cc1ccccc1)CC3
BT-549
  growth at 0.1 µM: 89%
NCI-H460
  growth at 100 µM: 8%
RPMI-8226 [1]
  GI50: 55.8 µM
  LC50: > 100 µM
  TGI: > 100 µM
OVCAR-8 [2]
  growth at 0.01 µM: 100%
SW-620
  growth at 0.1 µM: 97%
SF-268
  growth at 100 µM: 9%
UACC-257
  GI50: 52.8 µM
  LC50 (concentration killing 50% of cells): > 100 µM
  TGI: > 100 µM
COLO 205
  growth at 0.01 µM: 100%
RXF 393
  growth at 0.1 µM: 94%
OVCAR-4
  growth at 0.01 µM: 101%
A498 [3]
  growth at 0.1 µM: 82%
NCI/ADR-RES
  growth at 0.01 µM: 103%
MOLT-4 [4]
  growth at 100 µM: 18%
A498 [5]
  growth at 100 µM: 42%
SR
  growth at 0.01 µM: 98%
SNB-19
  GI50: 18.3 µM
  LC50: > 100 µM
  TGI: > 100 µM
HOP-62
  growth at 100 µM: -24%
PC-3
  growth at 0.01 µM: 95%
OVCAR-8 [6]
  growth at 1 µM: 98%
K562
  growth at 100 µM: 12%
LOX IMVI
  growth at 1 µM: 98%
786-0 [7]
  growth at 0.01 µM: 96%
NCI-H226 [8]
  growth at 0.1 µM: 96%
786-0 [9]
  GI50: 13 µM
  TGI: > 100 µM
  CC50: > 100 µM
MOLT-4 [10]
  GI50: 31.3 µM
  TGI: > 100 µM
  CC50: > 100 µM
MDA-MB-468
  growth at 0.1 µM: 98%
NCI-H226 [11]
  growth at 0.01 µM: 98%
MCF7
  growth at 0.1 µM: 86%
786-0 [12]
  growth at 100 µM: 22%
NCI-H322M
  growth at 0.01 µM: 93%
HT-29
  GI50: 24.7 µM
  LC50: > 100 µM
  TGI: > 100 µM
IGROV-1
  growth at 0.1 µM: 98%
CAKI-1
  growth at 100 µM: 36%
RPMI-8226 [13]
  growth at 1 µM: 93%
RPMI-8226 [14]
  growth at 0.1 µM: 99%

## COc1cccc(NC(=O)c2sc3nc4c(cc3c2N)CN(Cc2ccccc2)CC4)c1
BT-549
  growth at 0.1 µM: 91%
NCI-H460
  growth at 100 µM: -25%
RPMI-8226 [1]
  GI50: 38.9 µM
  LC50: > 100 µM
  TGI: > 100 µM
OVCAR-8 [2]
  growth at 0.01 µM: 99%
SW-620
  growth at 0.1 µM: 99%
SF-268
  growth at 100 µM: -40%
UACC-257
  GI50: 6.52 µM
  LC50 (concentration killing 50% of cells): > 100 µM
  TGI: > 100 µM
COLO 205
  growth at 0.01 µM: 92%
RXF 393
  growth at 0.1 µM: 95%
OVCAR-4
  growth at 0.01 µM: 86%
A498 [3]
  growth at 0.1 µM: 84%
NCI/ADR-RES
  growth at 0.01 µM: 102%
MOLT-4 [4]
  growth at 100 µM: 13%
A498 [5]
  growth at 100 µM: -47%
SR
  growth at 0.01 µM: 100%
SNB-19
  GI50: 4.75 µM
  LC50: > 100 µM
  TGI: > 100 µM
HOP-62
  growth at 100 µM: -71%
PC-3
  growth at 0.01 µM: 94%
OVCAR-8 [6]
  growth at 1 µM: 90%
K562
  growth at 100 µM: 8%
LOX IMVI
  growth at 1 µM: 86%
786-0 [7]
  growth at 0.01 µM: 90%
NCI-H226 [8]
  growth at 0.1 µM: 87%
786-0 [9]
  GI50: 3.61 µM
  TGI: 20.8 µM
  CC50: > 100 µM
MOLT-4 [10]
  GI50: 21.9 µM
  TGI: > 100 µM
  CC50: > 100 µM
MDA-MB-468
  growth at 0.1 µM: 89%
NCI-H226 [11]
  growth at 0.01 µM: 93%
MCF7
  growth at 0.1 µM: 87%
786-0 [12]
  growth at 100 µM: -47%
NCI-H322M
  growth at 0.01 µM: 101%
HT-29
  GI50: 3.75 µM
  LC50: 56.2 µM
  TGI: 15.2 µM
IGROV-1
  growth at 0.1 µM: 102%
CAKI-1
  growth at 100 µM: 11%
RPMI-8226 [13]
  growth at 1 µM: 84%
RPMI-8226 [14]
  growth at 0.1 µM: 101%
